For experiment [1], the target named is Beta-2 adrenergic receptor (Mus musculus, UniProt P18762). The experiment is described as follows: Ki value was determined by accumulation of c-AMP in S-49 mouse lymphoma cells (Beta2). Format: cell-based. An outline of the steps:
(§1)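 Antagonist Ki from in vitro inhibition of cyclic AMP accumulation, with cAMP quantified by radioimmunoassay. Cells were prepared as in the group's earlier work. Ki was calculated with the Cheng–Prusoff equation. The four single stereoisomers of each derivative, the stereoisomeric mixture and the parent drug were tested. Relative potency is given versus the parent drug.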

Experiment [2] is filed under the species Rattus norvegicus. The experiment is described as follows: Biological activity in vitro, Ki value was determined by accumulation of c-AMP in rat fat cells (Beta1). In kind it is functional, cell-based. An outline of the steps: as §1
Experiment [3] is filed under the species Rattus norvegicus. Description: Relative potency(RP) was determined for the biological activity determined in rat fat cells (Beta1). Format: functional. An outline of the steps:
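Rat fat cells (β1), prepared as previously described, were assayed in vitro for antagonist inhibition of cAMP accumulation, with cAMP measured by radioimmunoassay. Ki values were calculated with the Cheng–Prusoff equation. Potency is expressed relative to the progenitor drug, which was tested alongside the individual stereoisomers and the stereoisomeric mixture.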

These results are taken from ChEMBL document CHEMBL1124937 (J Med Chem, 1990).

pKi: −log10 of the molar value.

Chain of Beta-2 adrenergic receptor (P18762 whole entry): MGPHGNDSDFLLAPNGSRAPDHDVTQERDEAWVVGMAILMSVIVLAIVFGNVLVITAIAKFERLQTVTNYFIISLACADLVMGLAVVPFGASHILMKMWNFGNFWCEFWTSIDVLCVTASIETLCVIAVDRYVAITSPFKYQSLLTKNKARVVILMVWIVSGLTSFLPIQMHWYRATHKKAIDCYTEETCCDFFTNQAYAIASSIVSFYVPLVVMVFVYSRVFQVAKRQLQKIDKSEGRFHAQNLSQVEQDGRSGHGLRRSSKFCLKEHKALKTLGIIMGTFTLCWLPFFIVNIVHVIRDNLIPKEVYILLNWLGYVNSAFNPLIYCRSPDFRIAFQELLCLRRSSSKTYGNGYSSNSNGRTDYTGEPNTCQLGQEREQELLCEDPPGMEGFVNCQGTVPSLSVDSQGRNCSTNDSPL

As a reminder, the pKi is −log10 of the Ki, conventionally taken in molar units. The low end stands for a high Ki, the high end for a low Ki. Consider `Cc1ccc(NC(=O)CCCCC(C)NCC(O)COc2cccc3ccccc23)cc1` (stereo unspecified), for which the pKi in experiment [1] was 4.36.

For the molecule `CC(=O)Nc1ccc(OC[C@@H](O)CN[C@H](C)CCCCC(=O)Nc2ccc(C)cc2)cc1`, the pKi in the experiment listed under Rattus norvegicus [2] was 6.59; in experiment [1] it was 6.09. In the experiment filed under Rattus norvegicus [3], this molecule yielded a Relative potency of 2.71.

Consider `CC(=O)Nc1ccc(OC[C@@H](O)CN[C@H](C)CCCCC(=O)Nc2ccc(C(F)(F)F)cc2)cc1`, for which the pKi in the experiment filed under Rattus norvegicus [2] was 7.51; in experiment [1], 6.84. This molecule also yielded a Relative potency in the experiment listed under Rattus norvegicus [3] of 22.6.

With `CC(=O)Nc1ccc(OC[C@H](O)CN[C@H](C)CCCCC(=O)Nc2ccc(C(F)(F)F)cc2)cc1`, the figures for the pKi (in the experiment listed under Rattus norvegicus [2]; in experiment [1]) were 6.62 and 5.66, respectively. Also, the Relative potency in the experiment filed under Rattus norvegicus [3] amounted to 2.92.

Take `CC(=O)Nc1ccc(OC[C@H](O)CN[C@@H](C)CCCCC(=O)Nc2ccc(C)cc2)cc1`: the pKi was 5.58 in the experiment listed under Rattus norvegicus [2] and 5.03 in experiment [1]. The same molecule showed a Relative potency in the experiment listed under Rattus norvegicus [3] of 0.267.

On to `CC(=O)Nc1ccc(OCC(O)CNC(C)CCCCC(=O)Nc2ccc(C(F)(F)F)cc2)cc1` (stereo unspecified), for which the negative logarithm of the Ki (pKi) was 6.89 in the experiment filed under Rattus norvegicus [2] and 6.41 in experiment [1]. For the same molecule, in the experiment listed under Rattus norvegicus [3], the Relative potency came to 7.8.

For `C[C@H](CCCCC(=O)Nc1ccc(C(F)(F)F)cc1)NC[C@H](O)COc1cccc2ccccc12`, in experiment [1], the pKi was 4.34.

On to `Cc1ccc(NC(=O)CCCC[C@@H](C)NC[C@H](O)COc2cccc3ccccc23)cc1`, for which, in experiment [1], the negative logarithm of the Ki (pKi) was 5.04.

Turning to `CC(=O)Nc1ccc(OCC(O)CNC(C)CCCCC(=O)Nc2ccc(C)cc2)cc1` (stereo unspecified), the pKi in the experiment filed under Rattus norvegicus [2] is 6.59; in experiment [1], 5.93. In the experiment filed under Rattus norvegicus [3], the Relative potency was found to be 2.71.

In turn, `CC(CCCCC(=O)Nc1ccc(C(F)(F)F)cc1)NCC(O)COc1cccc2ccccc12` (stereo unspecified) showed a pKi in experiment [1] of 4.11.

Regarding `CC(=O)Nc1ccc(OC[C@@H](O)CN[C@@H](C)CCCCC(=O)Nc2ccc(C(F)(F)F)cc2)cc1`, the pKi in the experiment filed under Rattus norvegicus [2] is 6.46; in experiment [1], 5.55. Also, the Relative potency in the experiment listed under Rattus norvegicus [3] came out at 2.

As to `C[C@H](CCCCC(=O)Nc1ccc(C(F)(F)F)cc1)NC[C@@H](O)COc1cccc2ccccc12`, the negative-log Ki (pKi) in experiment [1] was 3.89.

As to `CC(=O)Nc1ccc(OC[C@@H](O)CN[C@@H](C)CCCCC(=O)Nc2ccc(C)cc2)cc1`, the negative-log Ki (pKi) was 5.80 in the experiment listed under Rattus norvegicus [2] and 4.81 in experiment [1]. In the experiment filed under Rattus norvegicus [3], this molecule displayed a Relative potency of 0.442.

Turning to `Cc1ccc(NC(=O)CCCC[C@H](C)NC[C@H](O)COc2cccc3ccccc23)cc1`, the pKi in experiment [1] was 4.39.

With `Cc1ccc(NC(=O)CCCC[C@@H](C)NC[C@@H](O)COc2cccc3ccccc23)cc1`, the pKi in experiment [1] is 3.71. Compared with the last molecule, the pKi is 0.68 log units lower.

Regarding `C[C@@H](CCCCC(=O)Nc1ccc(C(F)(F)F)cc1)NC[C@H](O)COc1cccc2ccccc12`, the pKi in experiment [1] was 4.41.

In the case of `CC(=O)Nc1ccc(OC[C@H](O)CN[C@H](C)CCCCC(=O)Nc2ccc(C)cc2)cc1`, the pKi in the experiment filed under Rattus norvegicus [2] is 5.70; in experiment [1], 4.27. Besides, the Relative potency in the experiment filed under Rattus norvegicus [3] turned out to be 0.351.

Consider `CC(=O)Nc1ccc(OC[C@H](O)CN[C@@H](C)CCCCC(=O)Nc2ccc(C(F)(F)F)cc2)cc1` (mixture of isomers), for which the values for the pKi (in the experiment listed under Rattus norvegicus [2]; in experiment [1]) were 5.17 and 4.21, respectively. Moreover, the Relative potency in the experiment listed under Rattus norvegicus [3] is given as 0.104.

For `Cc1ccc(NC(=O)CCCC[C@H](C)NC[C@@H](O)COc2cccc3ccccc23)cc1` (racemic), in experiment [1], the pKi is 3.71.

Take `C[C@@H](CCCCC(=O)Nc1ccc(C(F)(F)F)cc1)NC[C@@H](O)COc1cccc2ccccc12` (racemic): the pKi in experiment [1] is 3.75.

Regarding `CC(=O)Nc1ccc(OCC(O)CNC(C)C)cc1` (stereo unspecified) [PRACTOLOL], the negative logarithm of the Ki (pKi) in the experiment filed under Rattus norvegicus [2] is 6.15.
